IC50 data for eight compounds are collected here from BindingDB's records for doi:10.1016/j.bmc.2020.115710 (Indiana University School of Medicine, 2020).

The target in assay [1] is T1, Co-chaperonin GroES (Escherichia coli, UniProt Q7BGE6).
T1 sequence (Q7BGE6 whole entry): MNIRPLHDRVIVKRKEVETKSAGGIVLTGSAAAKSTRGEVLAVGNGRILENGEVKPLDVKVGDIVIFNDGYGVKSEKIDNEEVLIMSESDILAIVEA
The assay can be described thus: Inhibition of Escherichia coli GroEL/ES assessed as inhibition of native malate dehydrogenase treated after denatured malate dehydrogenase completely refold. The method in brief:
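Counter-screen on native MDH activity: compounds are added only after GroEL/ES has fully refolded the denatured MDH, so the assay flags compounds that act on the MDH reporter reaction itself. IC50 values are averages from at least five replicates. […] DMSO serves as the negative control.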

The target of assay [2] is T1, Co-chaperonin GroES. The assay can be described thus: Inhibition of Escherichia coli GroEL/ES assessed as inhibition of native malate dehydrogenase treated after denatured malate dehydrogenase completely refold in presence of NfsB nitroreductase. The procedure, abridged:
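Native MDH counter-screen with 10 µg/mL E. coli NfsB nitroreductase added to the initial GroEL/ES-dMDH solution. Compounds are added after the EDTA quench, then incubated 10 min at 37°C with NADH to bioactivate nitrofurans. Compounds in the reporter step span 56 µM to 25 nM (3-fold series).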

`O=C(N/N=C/c1ccc([N+](=O)[O-])o1)c1ccccc1`: the results for the IC50 in assay [1] and in assay [2] were above 63 µM and above 56 µM, respectively.
For `COc1ccc(C(=O)N/N=C/c2ccc([N+](=O)[O-])o2)cc1`, in that order: above 63 µM and above 56 µM.
As to `O=C(N/N=C/c1ccc([N+](=O)[O-])o1)c1ccc(O)cc1` [NIFUROXAZIDE], the figures for the IC50 in assay [1] and in assay [2] were above 63 µM and above 56 µM, respectively.
For `O=C(N/N=C/c1ccc([N+](=O)[O-])o1)c1cccs1` the same measures were above 63 µM and above 56 µM.
On to `O=C(N/N=C/c1ccc([N+](=O)[O-])o1)c1ccc(Cl)s1`, for which the IC50 (commonly the concentration needed to halve the response being measured) in assay [1] is above 63 µM; in assay [2], above 56 µM.
Regarding `O=C1CN(/N=C/c2ccc([N+](=O)[O-])o2)C(=O)N1` [MLS000028500], the IC50 was above 63 µM in assay [1] and above 56 µM in assay [2].
In the case of `O=C(N/N=C/c1ccc([N+](=O)[O-])o1)c1ccncc1` [N-[(E)-(5-nitro-2-furanyl)methylideneamino]-4-pyridinecarboxamide], the IC50 in assay [1] is above 63 µM; in assay [2] it was above 56 µM.
For `CN(C)c1ccc(C(=O)N/N=C/c2ccc([N+](=O)[O-])o2)cc1` the same measures were above 63 µM and above 56 µM.
